Source: ChEMBL document CHEMBL1155338, “Antioxidant and antibacterial studies of arylazopyrazoles and arylhydrazonopyrazolones containing coumarin moiety” (2009)
Activity calls are given as the source filed them. No cut-off for these calls is given here.

Assays:
Type in all cases: functional
[1] = tested on: Radical scavenging activity; test: Antioxidant activity assessed as DPPH radical scavenging after 30 mins; set-up: concentration or dose not given beside the values
Procedure, shortened: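 Compound in methanol mixed 1:1 with methanolic DPPH, both 0.2 mM stocks, giving 0.1 mM each final. Shaken, left 30 min, then A517 read. % scavenging = [(Ab + As) − Am]/Ab × 100, where Ab is DPPH alone, As is compound alone and Am is the mixture. Ascorbic acid reference. Three replicates, averaged.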

Bacillus subtilis = test: Antimicrobial activity against Bacillus subtilis NCIM 2010 after 24 hrs by disk diffusion method
Procedure, shortened: (§1)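 Disc diffusion on nutrient agar. Plates were swabbed evenly with a standard inoculum ([…] c.f.u./ml, 0.5 McFarland). 6.25 mm filter-paper discs were dry-heat sterilized (140 °C, 1 h), soaked in test compound at 250 mcg/disc, and placed on the agar. Solvent, growth and ciprofloxacin controls were included. Plates were incubated inverted 24 h at 37 °C and inhibition zones measured.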

Staphylococcus aureus = test: Antimicrobial activity against Staphylococcus aureus NCIM 5021 after 24 hrs by disk diffusion method; procedure, shortened: as §1

SMILES | Activity [1] | inhibition zone (IZ) (Bacillus subtilis) | inhibition zone (IZ) (Staphylococcus aureus)
CC1=NN(C(=O)COc2ccc3c(C)cc(=O)oc3c2)C(=O)/C1=N/Nc1ccc(Br)cc1 | inactive | 14 mm | 13.7 mm
Cc1nn(C(=O)COc2ccc3c(C)cc(=O)oc3c2)c(C)c1/N=N/c1ccc(Br)cc1 | 55% | 27 mm | 12.7 mm
CC1=NN(C(=O)COc2ccc3c(C)cc(=O)oc3c2)C(=O)/C1=N/Nc1ccc([N+](=O)[O-])cc1 | 31% | inactive | inactive
Cc1nn(C(=O)COc2ccc3c(C)cc(=O)oc3c2)c(C)c1/N=N/c1ccc(C(=O)O)cc1 | 32% | inactive | inactive
Cc1nn(C(=O)COc2ccc3c(C)cc(=O)oc3c2)c(C)c1/N=N/c1cccc([N+](=O)[O-])c1 | 38% | inactive | inactive
CC1=NN(C(=O)COc2ccc3c(C)cc(=O)oc3c2)C(=O)/C1=N/Nc1ccccc1C(=O)O | 20% | 26.7 mm | 12.3 mm
CC1=NN(C(=O)COc2ccc3c(C)cc(=O)oc3c2)C(=O)/C1=N/Nc1ccc(C)cc1C | 57% | inactive | inactive
CC1=NN(C(=O)COc2ccc3c(C)cc(=O)oc3c2)C(=O)/C1=N/Nc1ccc(Cl)cc1 | 53% | 24.3 mm | 11.3 mm
O=C1O[C@H]([C@@H](O)CO)C(O)=C1O | 96% | inactive | inactive
Cc1ccc(/N=N/c2c(C)nn(C(=O)COc3ccc4c(C)cc(=O)oc4c3)c2C)c(C)c1 | 24% | inactive | inactive
Cc1nn(C(=O)COc2ccc3c(C)cc(=O)oc3c2)c(C)c1/N=N/c1ccc(Cl)cc1 | 32% | inactive | inactive
O=C(O)c1cn(C2CC2)c2cc(N3CCNCC3)c(F)cc2c1=O [CIPROFLOXACIN] | inactive | 33.7 mm | 30 mm
CC1=NN(C(=O)COc2ccc3c(C)cc(=O)oc3c2)C(=O)/C1=N/Nc1cccc([N+](=O)[O-])c1 | 69% | inactive | inactive
Cc1nn(C(=O)COc2ccc3c(C)cc(=O)oc3c2)c(C)c1/N=N/c1ccc([N+](=O)[O-])cc1 | 32% | inactive | inactive
Cc1nn(C(=O)COc2ccc3c(C)cc(=O)oc3c2)c(C)c1/N=N/c1ccccc1C(=O)O | 28% | 16.7 mm | inactive
CC1=NN(C(=O)COc2ccc3c(C)cc(=O)oc3c2)C(=O)/C1=N/Nc1ccc(C(=O)O)cc1 | inactive | inactive | inactive
